Compound activity (PubChem)
Most compounds without a hit are left out; they make up all but 2.9% or so of the library.
MEKK2mut PB1 HTS: signal of MEK5 binding to mutant human MEKK2 PB1 domain; hit rate 0.35% among 290,000; percent response, % at 10 µM; AID 1530; bead flow cytometry, Alexa488-MEK5 binding to MEKK2 mutant; in the data active = percent response above about 24%, passing the limit was not always enough
Dynein cargo inh: dynein cargo transport inhibition | 3617.4 mouse cells, GR-EGFP nuclear translocation imaging; test concentration mostly 20 µM; stimulated with dexamethasone, 1 µM; active compounds read low | z-score, hits read low | hit rate 0.47% among 220,000;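 active = plate z-score of nuclear minus cytoplasmic receptor signal below a set negative limit, without overly bright fluorescence or cell loss, cut at about -3.5 in these data, passing the limit was not always enough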;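 note: z-score of nuclear minus cytoplasmic ring GR-EGFP intensity difference per well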
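Schedule: 48 h induction, then 1 h compound, then 30 min agonist, 37 °C. Buffer or medium: tetracycline-free induction medium containing charcoal-stripped FBS. Reagent: 1.0 µM final dexamethasone stimulus. Evaluation: nuclear versus cytoplasmic GR-EGFP signal, averaged per well. Signal: high-content fluorescence imaging after fixation.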
B2AR ag: activates human beta-2 adrenergic receptor causing internalization | P07550 | Am2.2-beta2AR cells, FAP receptor internalization, flow cytometry | response, % (concentration not given with the values) | hit rate 0.43% among 340,000 | AID 504454;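 active = response above a set limit, near 3 SD of response in nonfluorescent compounds, cut at about 42% in these data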
Target sequence (P07550 whole entry, looked up): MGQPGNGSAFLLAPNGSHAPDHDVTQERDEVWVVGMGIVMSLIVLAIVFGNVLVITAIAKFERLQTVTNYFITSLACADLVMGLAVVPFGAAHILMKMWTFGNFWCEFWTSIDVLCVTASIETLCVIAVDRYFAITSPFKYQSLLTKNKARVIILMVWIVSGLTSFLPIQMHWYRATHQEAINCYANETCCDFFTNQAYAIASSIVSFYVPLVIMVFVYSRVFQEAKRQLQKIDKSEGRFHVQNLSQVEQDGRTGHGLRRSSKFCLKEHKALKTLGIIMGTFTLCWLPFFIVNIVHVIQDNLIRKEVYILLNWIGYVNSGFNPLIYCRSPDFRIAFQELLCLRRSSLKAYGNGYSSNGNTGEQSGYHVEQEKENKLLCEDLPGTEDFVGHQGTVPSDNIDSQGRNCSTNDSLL
ATG4B inhibitor: blocks human ATG4B protease cleavage of LC3 substrate. Q9Y4P1. ATG4B cleavage of LC3-PLA2, NBD-HPC fluorescence, 1 h. inhibition, % at 8.33 µM. hit rate 0.51% among 340,000. AID 504462; in the data active = inhibition above about 40%
MEKK3 PB1 HTS: MEKK3-MEK5 PB1 interaction, increase or decrease. Q99759. bead-based flow cytometry, Alexa488-MEK5 binding to MEKK3; actives lie on both sides; 0 = blocked by unlabeled MEK5, 100 = vehicle. binding response (% of control), % at 10 µM. hit rate 1.4% among 290,000. AID 1529;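 active = binding response more than 3 SD above or below the average of its plate-row segment, actives on both sides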;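 note: Alexa488 bead fluorescence after subtracting the streptavidin-only scavenger bead signal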
MEKK2 WT-MEK5: raises or lowers MEK5 binding to wildtype human MEKK2 PB1 domain; binding response (% of control), % at 10 µM; AID 1531; Q9Y2U5; bead flow cytometry, Alexa488-MEK5 binding to MEKK2 WT; actives lie on both sides; hit rate 1.1% among 290,000; in the data active = binding response below about 67% or above about 130%
ATG4B conf: confirmation of human ATG4B inhibitors | shares compounds with ATG4B inhibitor | ATG4B protease fluorescent substrate cleavage assay | inhibition, % at 8.33 µM | hit rate 92% among 320 | AID 504757; in the data active = inhibition above about 39%
PLA2 ctr: inhibits human PLA2, flagging false ATG4B inhibitors | shares compounds with ATG4B inhibitor | purified PLA2, NBD-C6-HPC fluorescence, 45 min | inhibition, % at 8.33 µM | hit rate 66% among 1,600; in the data active = inhibition above about 50%
Target sequence (P04054 whole entry, looked up): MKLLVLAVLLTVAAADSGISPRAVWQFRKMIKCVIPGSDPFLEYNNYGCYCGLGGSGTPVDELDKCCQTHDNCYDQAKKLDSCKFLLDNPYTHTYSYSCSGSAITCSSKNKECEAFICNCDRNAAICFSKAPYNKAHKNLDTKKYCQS
An asterisk follows results filed as active; . = no result shown.

SMILES	MEKK2mut PB1 HTS	Dynein cargo inh	B2AR ag	ATG4B inhibitor	MEKK3 PB1 HTS	MEKK2 WT-MEK5	PLA2 ctr	others
COc1cc(Cl)c(C)cc1N1C(=O)CN(Cc2ccccc2)C1=S	6.0	.	0.1	52.3*	106.0	104.0	68.5*
Cc1ccc([N+](=O)[O-])c(C(=O)N/N=C/c2cccs2)c1	6.0	1.3	-3.8	7.6	104.0	104.0	.
OC(CN1c2ccccc2Sc2ccccc21)Cn1nnc2ccccc21 (stereo not drawn)	-1.0	1.36	0.8	44.4*	104.0	108.0	64.9*
Cc1ccc(C(=O)O)cc1N=Cc1cc(Br)cc(Br)c1O	0.0	0.143	9.3	43.8*	97.0	97.0	20.8	ATG4B conf=59.5*
CCOC(=O)c1c(C)[nH]c(C)c1S(=O)(=O)N1CCN(c2cccc(C)c2)C(C)C1 (stereo not drawn)	-6.0	.	-1.5	-4.9	102.0	101.0	.
COc1cc(C(N)=O)cc(Br)c1OCc1ccccc1	-2.0	0.891	0.0	69.6*	102.0	97.0	71.4*
COc1cc(-c2ccc3c(=O)c4ccccc4n(C)c3c2)cc(OC)c1OC	0.0	.	7.5	-19.9	100.0	95.0	.
CCCn1c(=S)[nH]c2cc(C(=O)N3CCc4ccccc43)ccc2c1=O	0.0	0.653	7.2	65.4*	102.0	102.0	39.4
COc1cc(OC)cc(-c2nc3ccccc3c(=O)n2OC(=O)c2ccc(C)c(C)c2)c1	-2.0	-0.826	19.1	56.5*	101.0	97.0	23.1	ATG4B conf=51.0*
Cc1ccc(C)c(S(=O)(=O)N2CCN(c3nc(CN4CCOCC4)nc4sc(C)c(C)c34)CC2)c1	.	.	0.4	52.2*	.	.	69.5*
COc1ccc(CCNC(=O)CNCCc2ccc(F)cc2)cc1	4.0	.	-7.7	32.1	102.0	102.0	.
CC(C)(C)C1=CC(=Nc2ccccc2N)C=C(C(C)(C)C)C1=O	-1.0	-1.26	3.3	1.7	105.0	107.0	.
Cc1cccnc1NC(=O)Nc1cccs1	-2.0	-0.231	-9.7	-1.9	98.0	93.0	.
O=[N+]([O-])c1cccc(S(=O)(=O)Nc2nc3ccccc3nc2Nc2cccc(S(=O)(=O)N3CCCCC3)c2)c1	-4.0	0.283	9.8	46.0*	93.0	76.0	49.7
COc1ccc(CSc2ncn[nH]2)cc1[N+](=O)[O-]	0.0	-0.459	-1.0	-5.4	100.0	97.0	.
CC(C)Cc1nnc(NC(=O)c2cc(S(=O)(=O)N(C)C)ccc2N2CCCC2)s1	7.0	.	-6.1	-5.8	103.0	107.0	.
Cn1nccc1C(=O)N1CCC(Cc2ccccc2)CC1	7.0	.	9.3	2.7	102.0	108.0	.
Cc1ccc(S(=O)(=O)N2CCN(C(=O)CCC(=O)NCc3cccc(C(F)(F)F)c3)CC2)cc1	.	.	1.3	70.8*	.	.	77.6*
CC(C)CC(=O)CC1(O)C(=O)Nc2ccccc21 (stereo not drawn)	-1.0	-0.434	1.2	-6.6	87.0	97.0	.
CC(C)NC(=O)Nc1cccc2c1O[C@H](CN(C)S(C)(=O)=O)[C@@H](C)CN([C@H](C)CO)C2=O	.	.	-5.2	-5.9	.	.	.
Cc1ccc(NC(=S)NC2CCSc3ccccc32)cc1C (stereo not drawn)	-4.0	.	3.2	41.0*	97.0	96.0	53.2*
O=C(c1cccs1)N(Cc1ccco1)c1nc(-c2ccc(F)cc2)cs1	2.0	-0.28	1.8	42.0*	83.0	93.0	56.3*
Cc1c(Cc2ccccc2)c(=O)[nH]c(=O)n1C	.	.	2.7	2.4	.	.	.
N#Cc1c(-c2cccc(Br)c2)cc(-c2ccco2)[nH]c1=O	-2.0	0.688	-2.0	.	93.0	94.0	41.0
O=C(O)C1Nc2ccc(Br)cc2C2C=CCC12 (stereo not drawn)	0.0	.	2.9	64.4*	93.0	91.0	21.4	ATG4B conf=31.7
SMILES	MEKK2mut PB1 HTS	Dynein cargo inh	B2AR ag	ATG4B inhibitor	MEKK3 PB1 HTS	MEKK2 WT-MEK5	PLA2 ctr	others
CC(=O)N1CCN(Cc2nc3cc([N+](=O)[O-])ccc3n2C)CC1	-2.0	.	-3.3	2.3	96.0	100.0	.
O=C(O)c1oc2ccccc2c1-n1cccc1	-4.0	0.578	4.5	57.7*	94.0	93.0	56.6*
O=C(CSc1nc(C(F)(F)F)cc(=O)[nH]1)N1CCC(Cc2ccccc2)CC1	.	.	-1.8	14.4	.	.	.
Cc1ccc(S(=O)(=O)NC2=C(N3CCN(c4ccccc4F)CC3)C(=O)c3ccccc3C2=O)cc1	-1.0	-0.499	3.7	0.5	101.0	94.0	.
C#CCOCCOCCOCCNc1nc(N2CCOCC2)nc(N2CCN(C(=O)CCCCCCCCCCNC(=O)[C@H]([C@@H](C)CC)n3cc(CCCCN=C(N)N)nn3)CC2)n1	.	.	11.3	0.5	.	.	.
Cc1ccc2ccc(C(Nc3ccccn3)c3ccccc3)c(O)c2n1 (stereo not drawn)	0.0	0.545	6.4	-7.3	97.0	108.0	.
O=C(CC1C(=O)NCCN1C(=S)Nc1ccccc1)Nc1ccc2c(c1)OCCO2 (stereo not drawn)	5.0	-0.36	-1.2	17.1	104.0	100.0	.
Cc1c(NC(=O)CSc2nc3ccccc3s2)c(=O)n(-c2ccccc2)n1C	3.0	0.921	-14.3	19.2	106.0	107.0	.
O=C(Nc1cccc(Cl)c1N1CCCC1)c1ccc(Br)o1	-4.0	0.561	0.6	56.1*	98.0	90.0	56.0*
Cc1cc2c(cc1S(=O)(=O)NC1CCCCC1C)OCC(=O)N2 (stereo not drawn)	1.0	.	-1.0	-5.2	105.0	100.0	.
COc1c(C)cc(Br)cc1C(=O)Nc1ccc(C)cc1[N+](=O)[O-]	4.0	-0.646	-2.8	42.0*	96.0	97.0	-18.6
Nc1ccc2oc(-c3ccc4nc[nH]c4c3)nc2c1	6.0	-0.176	13.0	-1.8	105.0	102.0	.
CCOC(=O)COc1cccc2c(=O)n(CC(=O)NCc3ccccc3)ccc12	5.0	-0.451	19.0	-8.7	107.0	113.0	.
O=C(NC1CCSc2ccccc21)c1c(F)cccc1Cl (stereo not drawn)	-3.0	.	-1.2	6.1	99.0	99.0	.
COc1cccc(Cn2cc(-c3cccc(C(F)(F)F)c3)nn2)c1	-3.0	.	-3.3	50.0*	101.0	99.0	68.2*
O=C(CCc1nc(-c2cccs2)no1)NCc1ccc(F)cc1Cl	-1.0	-0.104	-11.0	43.0*	105.0	104.0	53.9*
Cc1cccc(N2C(=O)CN(Cc3ccccc3)C2=S)c1	4.0	.	-3.4	48.6*	101.0	103.0	62.9*
O=C(CCn1cnnn1)Nc1ccc(F)cc1	-1.0	0.0674	5.8	-2.6	91.0	96.0	.
